FXIa inh 1536 = human FXIa protease inhibitors, primary screen, biochemical, 1536-well; purified FXIa, Boc-Glu-Ala-Arg-AMC fluorogenic substrate; 220,000 tested, 0.14% active; AID 798, 2007; inhibition, % at 5 µM;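 active means inhibition of at least 40%; inactive means inhibition below 40%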;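 further: fluorescence of freed AMC excited at 355 nm; 0% = enzyme without compound and 100% = no enzyme blank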
hK5 inh = human KLK5 protease inhibitors, primary screen, biochemical, 1536-well | inhibition, % at 5 µM | recombinant hK5, fluorogenic AMC substrate cleavage | AID 873, 2007 | Kallikrein-5 (Homo sapiens), Q9Y337 | 210,000 tested, 0.59% active;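 active means inhibition of 40% or more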;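 further: 0% = enzyme controls without compound and 100% = no-enzyme blanks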
Target sequence (Q9Y337 67-293 limits assumed): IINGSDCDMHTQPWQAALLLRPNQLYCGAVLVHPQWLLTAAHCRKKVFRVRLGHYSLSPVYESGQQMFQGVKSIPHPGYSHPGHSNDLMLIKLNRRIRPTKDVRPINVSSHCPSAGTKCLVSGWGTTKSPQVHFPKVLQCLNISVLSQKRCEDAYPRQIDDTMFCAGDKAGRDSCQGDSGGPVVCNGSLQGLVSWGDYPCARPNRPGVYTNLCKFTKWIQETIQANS
EP2 mod = EP2 receptor modulators, cAMP readout, primary screen, cell-based, HTRF cAMP, PGE2 stimulation | Prostaglandin E2 receptor EP2 subtype (Homo sapiens), P43116 | EP2-expressing cells, cAMP HTRF FRET, PGE2 co-stimulation | induction, % at 25 µM | 260,000 tested, 0.83% active;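 active means compounds whose cAMP rise, as percent of the full-agonist control response, exceeds 60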;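 further: rat C6 glioma line stably carrying human EP2 under a CMV promoter; the protocol text gives 20 µM as final concentration; 100% = response of wells given 1 µM PGE2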
Target sequence (P43116 whole entry, looked up): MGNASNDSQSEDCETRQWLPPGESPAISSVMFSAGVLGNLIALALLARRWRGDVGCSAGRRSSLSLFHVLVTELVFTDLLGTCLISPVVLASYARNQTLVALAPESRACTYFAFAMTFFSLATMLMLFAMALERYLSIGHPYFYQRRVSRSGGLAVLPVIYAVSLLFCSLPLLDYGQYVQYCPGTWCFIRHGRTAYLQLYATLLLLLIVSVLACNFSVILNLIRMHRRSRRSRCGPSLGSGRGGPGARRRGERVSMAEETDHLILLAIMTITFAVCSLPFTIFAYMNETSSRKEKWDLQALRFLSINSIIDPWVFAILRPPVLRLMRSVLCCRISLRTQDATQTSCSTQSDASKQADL
EP2 antag = human EP2 receptor antagonists, primary screen, TR-FRET cAMP, C6 glioma cells | Prostaglandin E2 receptor EP2 subtype (Homo sapiens), P43116 | C6 glioma cells expressing human EP2; cells stimulated with saturating PGE2 | inhibition, % at 25 µM | 260,000 tested, 0.52% active | AID 1422, 2008;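 active means percent inhibition above 40 after rounding to a whole number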;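 further: rat C6 glioma host cells with rolipram phosphodiesterase inhibitor present; the protocol text gives 20 µM as final concentration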
thrombin 1536 = human alpha-thrombin inhibitors, primary screen, counter-screen for coagulation protease inhibitor project, biochemical, 1536-well, fluorogenic AMC substrate. Prothrombin (Homo sapiens), P00734. Boc-VPR-AMC fluorogenic substrate cleavage. inhibition, % at 5 µM. 220,000 tested, 0.26% active. AID 1046, 2008;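 active means inhibition at or above 40%; inactive means inhibition below 40%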;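 further: 0% = enzyme with no compound and 100% = wells without enzyme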
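System – human alpha-thrombin · Medium – pH 7.5 Tris (50 mM) with NaCl 150 mM, Tween 20 0.05% · Compound – single-point dosing at 5 µM, 0.2% DMSO · Incubation – enzyme reaction carried out at room temperature · Technique – fluorescence of released AMC, ex 355 nm, em 460 nm · Read-out basis – % inhibition of thrombin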
FXIIa inh = human FXIIa protease inhibitors, primary screen, biochemical, 1536-well; 220,000 tested, 0.3% active; inhibition, % at 5 µM; purified FXIIa, Boc-QGR-AMC fluorogenic substrate, 2 h; in the data active means inhibition above about 40%;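 further: 0% = enzyme with no compound and 100% = blank without enzyme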
Numbers without * were called inactive; . = not tested or not shown. Sampled rows, rich in hits. Any-hit rate of the full collection: about 2.1%.

SMILES	FXIa inh 1536	hK5 inh	EP2 mod	EP2 antag	thrombin 1536	FXIIa inh
Nc1nonc1C(=O)NCCN=Cc1cc(Cc2ccccc2)cc(Br)c1O	5.4	-9.2	61.0*	.	1.3	13.5
CC(=O)NC1C(Oc2ccc(C(C)(C)C)cc2)OC2COC(C)(C)OC2C1O (stereo unspecified)	.	.	2.8	8.0	.	.
CCc1cc2ccccc2nc1SCC(=O)c1ccc(F)cc1	.	.	26.6	11.5	.	.
CCCn1c(=O)c(C(=O)NCCc2ccc(OC)cc2)c(O)c2ccccc21	.	.	70.8*	9.0	.	.
COCCNC(=O)c1ccc(NS(=O)(=O)c2cc(C)ccc2C)cc1	10.6	41.7*	-2.3	9.1	18.0	19.9
CCCCC(=O)NCc1ccc2c(c1)cc(C)n2C	-4.4	0.8	-51.3	4.9	-9.9	8.4
CCc1ccc2nc(SCC(=O)N3c4ccccc4CC3C)c(C#N)cc2c1 (stereo unspecified)	.	.	64.3*	8.6	.	.
Cc1cccc2cc(C#N)c(NC3CCCCC3)nc12	.	.	78.1*	14.8	.	.
c1ccc(CN2CCC3(CC2)SSC2(CCN(Cc4ccccc4)CC2)SS3)cc1	.	.	28.2	44.5*	.	.
NC(N)=N/N=C/c1ccc(OCc2ccc(Cl)cc2)cc1	-7.6	-9.7	-24.1	63.9*	-2.5	4.4
CCn1c(C)nc2cc(C(=O)N/N=C/c3ccc(OC)cc3)ccc21	7.2	16.4	-27.5	2.9	3.5	9.8
COC(=O)NCC(c1ccco1)N1CCN(c2ccc(OC)cc2)CC1 (stereo unspecified)	-9.0	-28.0	-5.3	5.9	-1.1	-9.2
CCn1ncc(C(=O)N2CCCC2c2nc(-c3cccnc3)n[nH]2)c1C (stereo unspecified)	.	.	-6.8	7.3	.	.
CCC1(C)Cc2c(C#N)c(N)sc(=S)c2CO1 (stereo unspecified)	-0.4	-22.0	-13.0	30.6	-5.0	9.7
Cc1ccccc1Cn1cnc2c(NS(C)(=O)=O)c(C)c(C)cc21	0.9	-0.8	-17.1	11.7	2.5	40.9*
COc1ccccc1-c1cc(C(=O)NCc2cccs2)no1	-0.7	-5.2	-47.3	6.5	-0.5	11.4
CCOc1ccc2[nH]c(=O)c(CN(CCCO)C(=O)c3cccs3)cc2c1	.	.	-28.3	7.2	.	.
Cc1ccc(C(c2nnnn2C(C)C)N2CCN(C(=O)c3ccco3)CC2)cc1 (stereo unspecified)	.	.	13.8	10.2	.	.
COC(=O)[C@@H]1O[C@H](SCCN)[C@@H](O)[C@H](O)[C@H]1O	.	.	21.0	49.9*	.	.
COc1ccc2c(c1)CCc1c(-c3noc4c3CCc3cc(OC)ccc3-4)noc1-2	.	.	-6.5	45.0*	.	.
CC(C)NC(=O)Cn1c(C(C)C)nc2ccccc2c1=O	.	.	2.8	5.7	.	.
Cc1ccc(NC(=O)CSc2nc(-c3ccco3)c(C#N)c(=O)[nH]2)cc1	.	.	10.4	8.0	.	.
COc1ccc(/C=C/C(=O)NC(=S)Nc2ccc(S(=O)(=O)Nc3nc(C)cc(C)n3)cc2)cc1	.	.	-118.6	25.6	.	.
Nc1ccc2nc(-c3cccs3)[nH]c2c1	-13.7	-48.0	4.3	93.3*	-11.2	-24.6
O=C(COC(=O)CCC(=O)c1cccs1)Nc1ccccc1[N+](=O)[O-]	-1.5	6.2	-1.3	6.1	41.6*	2.7
SMILES	FXIa inh 1536	hK5 inh	EP2 mod	EP2 antag	thrombin 1536	FXIIa inh
CCCNC(=O)c1nnsc1S(=O)c1ccc(Cl)cc1 (stereo unspecified)	1.4	-2.3	-74.2	69.4*	-6.4	-2.2
Nc1nc2ccccc2n1C(=O)c1ccco1	5.0	41.1*	13.7	8.1	44.3*	-2.9
O=C1NC(=O)N(c2cccc(Br)c2)C(=O)/C1=C/c1cccc(O)c1	.	.	-1.2	9.0	.	.
COc1ccc(N2CCN(c3ncnc4c3[nH]c3ccccc34)CC2)cc1	-1.4	-1.7	-44.9	54.2*	-0.8	12.1
CCCc1c(O)c2ccccc2n(-c2ccccc2)c1=O	0.0	-22.1	32.5	8.7	3.5	13.9
COc1cc(/C=C2\C(=O)NC(=S)N(c3ccc(Br)cc3C)C2=O)ccc1O	.	.	-94.7	73.7*	.	.
COC(=O)[C@H]1[C@@H]2C[C@H]3c4[nH]c5ccccc5c4CCN3C[C@H]2CC[C@@H]1O	.	.	9.5	41.2*	.	.
Cn1nc(C(=O)Nc2nc(-c3ccc(F)cc3)cs2)ccc1=O	104.5*	61.2*	-10.2	11.0	1.9	39.1
COc1ccc(NC(=O)c2cc(-c3ccc(Cl)cc3Cl)on2)cc1OC	.	.	-25.3	5.8	.	.
COCC(C)NC(=O)[C@H]1C[C@@H](c2ccco2)NS(=O)(=O)N1C (stereo partly specified)	.	.	-2.5	.	.	.
Cc1ccc2cc3c(nc2c1C)OCC(=O)N(C1CC1)C3	.	.	-19.8	4.0	.	.
Cc1cccc(C2Nc3ccccc3C(=O)N2CCc2ccccc2)n1 (stereo unspecified)	-3.5	-1.6	36.8	3.8	0.9	11.4
CC(=O)Nc1nc(-c2ccccc2)ns1	4.2	-13.2	-9.3	3.9	-2.2	12.4
CC1CCCN(C(=O)C2CCCN(S(=O)(=O)c3cccc4nsnc34)C2)C1 (stereo unspecified)	-1.3	-14.4	21.9	8.6	-9.8	44.1*
COc1ccc(C(=O)NC(=S)Nc2ccc3c(c2)Cc2ccccc2-3)cc1	6.7	0.3	1.1	22.2	3.4	4.8
COc1cc(C2C3CN(C)CC=C3C(C#N)=C(N)C2(C#N)C#N)cc(Cl)c1OC(C)C (stereo unspecified)	.	.	-133.9	14.8	.	.
OC1(C(O)(c2ccc(-c3ccccc3)cc2)c2ccc(-c3ccccc3)cc2)CCCCC1	.	.	24.8	43.1*	.	.
COc1ccc2cc(C)c3nnc(SCC(=O)NNC(=O)C4CCCCC4)n3c2c1	.	.	-29.4	17.4	.	.
Cc1ccc2nc(Cl)nc(-c3ccccc3)c2c1	2.0	5.8	52.3	8.8	-4.2	8.9
Cc1ccc(/C=N\Nc2nc3ccc(Cl)cc3[nH]2)o1	19.7	-79.0	-39.4	18.4	4.1	51.7*
N/C(=N\OC(=O)c1cccc(Cn2cc(C(F)(F)F)ccc2=O)c1)c1ccc(Cl)cc1	35.2	51.8*	-24.1	10.6	15.3	33.9
CC(Sc1nc(-c2ccccc2)cc(C(F)(F)F)n1)C(=O)NC1CCCC1 (stereo unspecified)	.	.	-122.8	7.5	.	.
CCOCCCNC(=O)CSc1ccc(-c2ccc(F)cc2)nn1	.	.	-23.9	6.5	.	.
Cc1cc(C(=O)NCCCC2CCOC2)c2cccc(Cl)c2n1 (stereo unspecified)	.	.	-34.1	5.8	.	.
Cc1ccc(C)c(NC(=S)NCCc2c[nH]c3ccccc23)c1	-7.7	42.1*	-49.3	17.9	9.8	15.1
O=C(Nc1cccc(Cl)c1N1CCCC1)c1ccc([N+](=O)[O-])o1	-3.7	-8.5	28.9	5.6	2.6	6.8
Cc1ccc2nc(C)/c(=N\O)c(C)nc2c1	2.8	51.1*	11.3	4.1	2.8	14.9
Cc1oc(-c2ccccc2)nc1Cn1cccc1C1=NC(c2ccccc2)CO1 (stereo unspecified)	0.4	101.2*	22.8	10.1	13.6	2.8

Source: PubChem
